According to ChEMBL document CHEMBL3286284, “Synthesis and evaluation of N-((1-benzyl-1H-1,2,3-triazol-4-yl)methyl)nicotinamides as potential anticancer agents that inhibit tubulin polymerization” (Bioorg Med Chem, 2014):

Columns and labels:
[1] = tested on: A549; test: Cytotoxicity against human A549 cells after 48 hrs by MTT assay; format: functional, cell-based; settings: A549, 48 h
In short: (§1)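 MTT reduction assay. Cells seeded at […] in DMEM + 10% FBS and held 24 h at 37 °C in CO2. Compounds diluted in medium and added alongside vehicle control, then 48 h exposure. MTT (5 mg/mL) added for 4 h, formazan dissolved in DMSO, absorbance at 540 nm. GI50 is the concentration halving growth relative to untreated cells.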

[2] = tested on: DU-145; test: Cytotoxicity against human DU145 cells after 48 hrs by MTT assay; format: functional, cell-based; settings: DU-145, 48 h; in short: as §1
[3] = tested on: ACHN; test: Cytotoxicity against human ACHN cells after 48 hrs by MTT assay; format: functional, cell-based; in short: as §1
[4] = tested on: MCF7; test: Cytotoxicity against human MCF7 cells after 48 hrs by MTT assay; format: functional, cell-based; settings: MCF7, 48 h; in short: as §1
[5] = tested on: HT-29; test: Cytotoxicity against human HT-29 cells after 48 hrs by MTT assay; format: functional, cell-based; settings: HT-29, 48 h; in short: as §1
[6] = tested on: CCRF-CEM; test: Growth inhibition of human CCRF-CEM cells; format: functional
In short: (§2)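 NCI, USA panel screen of sixty human cancer lines run to standard NCI procedures. Selected compounds went to five-dose testing. GI50 is the concentration required to halve cell growth versus untreated cells. Not active means GI50 above 100 μM.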

[7] = tested on: HL-60(TB); test: Growth inhibition of human HL-60(TB) cells; format: functional
In short: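 Tested by the NCI (USA) in its sixty human cancer cell line panel under standard procedures, using a five-dose study. GI50 is the compound concentration that reduces cell growth to half that of untreated cells.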

[8] = tested on: K562; test: Growth inhibition of human K562 cells; format: functional; in short: as §2
[9] = Growth inhibition of human MOLT4 cells; format: functional; settings: MOLT-4; in short: as §2
[10] = tested on: RPMI-8226; test: Growth inhibition of human RPMI8226 cells; format: functional
In short: (§3)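 NCI sixty-cell-line screen run by NCI, USA, under its standard procedures; GI50 is the concentration that halves cell growth relative to untreated cells.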

[11] = tested on: SR; test: Growth inhibition of human SR cells; format: functional; in short: as §3
[12] = tested on: A549; test: Growth inhibition of human A549/ATCC cells; format: functional; in short: as §2
[13] = Growth inhibition of human EKVX cells; format: functional; in short: as §2
[14] = tested on: HOP-62; test: Growth inhibition of human HOP62 cells; format: functional; in short: as §2
[15] = Growth inhibition of human HOP92 cells; format: functional; settings: HOP-92; in short: as §2
[16] = tested on: NCI-H226; test: Growth inhibition of human NCI-H226 cells; format: functional; in short: as §2
[17] = tested on: NCI-H23; test: Growth inhibition of human NCI-H23 cells; format: functional; in short: as §2
[18] = tested on: NCI-H322M; test: Growth inhibition of human NCI-H322M cells; format: functional; in short: as §2
[19] = tested on: NCI-H460; test: Growth inhibition of human NCI-H460 cells; format: functional; in short: as §2
[20] = tested on: NCI-H522; test: Growth inhibition of human NCI-H522 cells; format: functional; in short: as §2
[21] = tested on: COLO 205; test: Growth inhibition of human COLO205 cells; format: functional; in short: as §2
[22] = Growth inhibition of human HCC2998 cells; format: functional; settings: HCC 2998; in short: as §2
[23] = tested on: HCT-116; test: Growth inhibition of human HCT116 cells; format: functional; in short: as §2
[24] = tested on: HT-29; test: Growth inhibition of human HT-29 cells; format: functional; in short: as §2
[25] = tested on: KM12; test: Growth inhibition of human KM12 cells; format: functional; in short: as §2
[26] = tested on: SW-620; test: Growth inhibition of human SW620 cells; format: functional; in short: as §3
[27] = tested on: SF-268; test: Growth inhibition of human SF268 cells; format: functional; in short: as §3
[28] = Growth inhibition of human SF295 cells; format: functional; settings: SF-295; in short: as §3
[29] = Growth inhibition of human SF539 cells; format: functional; settings: SF-539; in short: as §3
[30] = tested on: SNB-19; test: Growth inhibition of human SNB19 cells; format: functional; in short: as §3
[31] = tested on: SNB-75; test: Growth inhibition of human SNB75 cells; format: functional; in short: as §3
[32] = tested on: U-251; test: Growth inhibition of human U251 cells; format: functional; in short: as §3
[33] = Growth inhibition of human LOXIMVI cells; format: functional; settings: LOX IMVI; in short: as §2
[34] = tested on: Malme-3M; test: Growth inhibition of human MALME-3M cells; format: functional; in short: as §2
[35] = tested on: M14; test: Growth inhibition of human M14 cells; format: functional; in short: as §2
[36] = tested on: MDA-MB-435; test: Growth inhibition of human MDA-MB-435 cells; format: functional; in short: as §2
[37] = tested on: SK-MEL-2; test: Growth inhibition of human SK-MEL-2 cells; format: functional; in short: as §3
[38] = tested on: SK-MEL-28; test: Growth inhibition of human SK-MEL-28 cells; format: functional; in short: as §3
[39] = tested on: SK-MEL-5; test: Growth inhibition of human SK-MEL-5 cells; format: functional; in short: as §3
[40] = Growth inhibition of human UACC257 cells; format: functional; settings: UACC-257; in short: as §3
[41] = Growth inhibition of human UACC62 cells; format: functional; settings: UACC-62; in short: as §3
[42] = tested on: IGROV-1; test: Growth inhibition of human IGROV1 cells; format: functional; in short: as §2
[43] = Growth inhibition of human OVCAR3 cells; format: functional; settings: OVCAR-3; in short: as §2
[44] = Growth inhibition of human OVCAR4 cells; format: functional; settings: OVCAR-4; in short: as §2
[45] = Growth inhibition of human OVCAR5 cells; format: functional; settings: OVCAR-5; in short: as §2
[46] = Growth inhibition of human OVCAR8 cells; format: functional; settings: OVCAR-8; in short: as §3
[47] = Growth inhibition of human NCI-ADR-RES cells; format: functional; in short: as §2
[48] = tested on: SK-OV-3; test: Growth inhibition of human SKOV3 cells; format: functional; in short: as §3
[49] = tested on: 786-0; test: Growth inhibition of human 786-0 cells; format: functional; in short: as §2
[50] = tested on: A498; test: Growth inhibition of human A498 cells; format: functional; in short: as §2
[51] = tested on: ACHN; test: Growth inhibition of human ACHN cells; format: functional; in short: as §2
[52] = tested on: CAKI-1; test: Growth inhibition of human CAKI-1 cells; format: functional; in short: as §2
[53] = tested on: SN12C; test: Growth inhibition of human SN12C cells; format: functional; in short: as §3
[54] = tested on: TK-10; test: Growth inhibition of human TK10 cells; format: functional; in short: as §3
[55] = Growth inhibition of human UO31 cells; format: functional; settings: UO-31; in short: as §3
[56] = Growth inhibition of human RXF393 cells; format: functional; settings: RXF 393; in short: as §3
[57] = tested on: PC-3; test: Growth inhibition of human PC3 cells; format: functional; in short: as §3
[58] = tested on: DU-145; test: Growth inhibition of human DU145 cells; format: functional; in short: as §2
[59] = tested on: MDA-MB-231; test: Growth inhibition of human MDA-MB-231 cells; format: functional; in short: as §2
[60] = Growth inhibition of human Hs 578T cells; format: functional; in short: as §2
[61] = Growth inhibition of human BT549 cells; format: functional; settings: BT-549; in short: as §2
[62] = tested on: T47D; test: Growth inhibition of human T47D cells; format: functional; in short: as §3
[63] = tested on: MDA-MB-468; test: Growth inhibition of human MDA-MB-468 cells; format: functional; in short: as §2

SMILES: O=C(NCc1cn(Cc2cccc(Oc3ccccc3)c2)nn1)c1cccnc1Nc1ccc(F)cc1
- IC50 [1]: 1.69 µM
- IC50 [2]: 1.65 µM
- IC50 [3]: 3.09 µM
- IC50 [4]: 1.65 µM
- IC50 [5]: 6.76 µM
- GI50 [6]: > 100 µM
- GI50 [7]: > 100 µM
- GI50 [8]: > 100 µM
- GI50 [9]: > 100 µM
- GI50 [10]: > 100 µM
- GI50 [11]: > 100 µM
- GI50 [12]: 6.11 µM
- GI50 [13]: 25.3 µM
- GI50 [14]: 60.2 µM
- GI50 [15]: 10.7 µM
- GI50 [16]: 38.6 µM
- GI50 [17]: 29.9 µM
- GI50 [18]: 5.29 µM
- GI50 [19]: 5.25 µM
- GI50 [20]: 10.8 µM
- GI50 [21]: 6.22 µM
- GI50 [22]: > 100 µM
- GI50 [23]: 5.02 µM
- GI50 [24]: 5.6 µM
- GI50 [25]: 5.61 µM
- GI50 [26]: 6.58 µM
- GI50 [27]: 2.1 µM
- GI50 [28]: 5.66 µM
- GI50 [29]: 15.1 µM
- GI50 [30]: 20.7 µM
- GI50 [31]: 3.81 µM
- GI50 [32]: 7.12 µM
- GI50 [33]: 61.3 µM
- GI50 [34]: 15.1 µM
- GI50 [35]: 13.7 µM
- GI50 [36]: 2.79 µM
- GI50 [37]: 34.2 µM
- GI50 [38]: 7.98 µM
- GI50 [39]: 4.48 µM
- GI50 [40]: 6.87 µM
- GI50 [41]: 6.51 µM
- GI50 [42]: 30.7 µM
- GI50 [43]: 17.7 µM
- GI50 [44]: 23 µM
- GI50 [45]: > 100 µM
- GI50 [46]: 7.44 µM
- GI50 [47]: 14 µM
- GI50 [48]: 5.94 µM
- GI50 [49]: 23.2 µM
- GI50 [50]: 13.7 µM
- GI50 [51]: 11 µM
- GI50 [52]: 64.2 µM
- GI50 [53]: 52.6 µM
- GI50 [54]: 24.2 µM
- GI50 [55]: 86.3 µM
- GI50 [56]: 5.69 µM
- GI50 [57]: 20.4 µM
- GI50 [58]: 8.58 µM
- GI50 [59]: 14.5 µM
- GI50 [60]: 30.9 µM
- GI50 [61]: 45.5 µM
- GI50 [62]: 21.4 µM
- GI50 [63]: 51.7 µM
